Active and inactive are the calls of the source. The rule behind the calls is not given here.
Assays:
[1] = test system: Apis mellifera; assay: Inhibition of bee venom sPLA2 at 10 uM
Procedure, shortened: (§1)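 Radiometric sPLA2 assay on E. coli CECT 101 membranes labelled by growth for 6–8 h at 37 °C with [3H]oleic acid, then autoclaved. Bee venom or human recombinant synovial enzyme in 100 mM Tris-HCl, 1 mM CaCl2, pH 7.5. Enzyme preincubated 5 min at 37 °C with compound or vehicle, then 15 min with membranes. Stopped with ice-cold BSA and centrifuged. Supernatant radioactivity counted by scintillation. IC50 from at least four concentrations (n = 6). Mean ± SEM.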

[2] = organism: Rattus norvegicus; assay: Inhibition of rat air pouch sPLA2 at 10 uM
Procedure, shortened: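 sPLA2 source was exudate supernatant from zymosan-injected rat air pouch. Preincubated 5 min at 37 °C with compound or vehicle, then 15 min with autoclaved [3H]oleate-labelled E. coli CECT 101 membranes. Stopped with ice-cold BSA (0.07% w/v final). Released radioactivity in the supernatant counted by scintillation. Mean ± SEM, n = 6.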

[3] = Inhibition of bee venom sPLA2; set-up: species or system Apis mellifera; procedure, shortened: as §1
[4] = organism: Homo sapiens; assay: Inhibition of human synovial sPLA2 at 10 uM
Procedure, shortened: (§2)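 Purified enzyme (Naja naja venom, porcine pancreatic, or human recombinant synovial) in 100 mM Tris-HCl, 1 mM CaCl2, pH 7.5, preincubated 5 min at 37 °C with compound or vehicle. Then incubated 15 min with autoclaved E. coli CECT 101 membranes labelled with [3H]oleic acid. Stopped with ice-cold BSA (0.07% w/v final). Supernatant radioactivity counted after centrifugation. Mean ± SEM, n = 6.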

[5] = organism: Sus scrofa; assay: Inhibition of pig pancreas sPLA2 at 10 uM; procedure, shortened: as §2
[6] = Inhibition of human synovial sPLA2; procedure, shortened: as §1
[7] = test system: Naja naja; assay: Inhibition of Naja naja sPLA2 at 10 uM; procedure, shortened: as §2
[8] = test system: RAW264.7; assay: Inhibition of cPLA2 in mouse RAW264.7 cells; format: cell-based
Procedure, shortened: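 Enzyme was the cytosolic fraction of murine RAW 264.7 cells. Substrate was 1-palmitoyl-2-[14C]arachidonyl-phosphatidylcholine. Compound in methanol (<1% final) added before the enzyme, then 60 min at 37 °C. Stopped with isopropanol-heptane-0.5 M H2SO4 (10:5:1). Released arachidonate in the heptane phase was cleaned on silica gel and counted.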

[9] = Cytotoxicity against human neutrophils up to 10 uM by MTT assay; format: cell-based; conditions: neutrophil
Procedure, shortened: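 Viability of human neutrophils assessed by mitochondrial reduction of MTT to formazan.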

For CC1=C(CC/C(C)=C/CCC2=CC[C@H](C3=CC(=O)OC3O)O[C@@H]2O)C(C)(C)CCC1 (some centres not stated) [MANOLIDE], the inhibition [1] was 62.5%, the inhibition [2] was 38.4% and the IC50 [3] was 7.5 µM. For the same compound, the inhibition [4] was 93.2%, the inhibition [5] was 32.3% and the IC50 [6] was 3.9 µM.
CC1(C)CCC[C@@]2(C)C1CC[C@@]1(C)c3cc[n+](CCS(=O)(=O)O)cc3CCC21 (some centres not stated) [SPONGIDINE D] gave an inhibition [1] of 37.6%, an inhibition [7] of 0% and an inhibition [2] of 19.6%. The Activity [8] was “inactive”, the inhibition [4] was 48.2% and the inhibition [5] was 7.6%. For the same compound, the Activity [9] was “Not Active”.
CC(=O)OC[C@@]1(C)CCC[C@@]2(C)C1CC[C@@]1(C)c3cc[n+](CC(=O)O)cc3CCC21 (some centres not stated) [SPONGIDINE B] gave an inhibition [1] of 32.2%, an inhibition [7] of 0.4% and an inhibition [2] of 17.9%. For the same compound, the Activity [8] was “inactive”, the inhibition [4] was 34.6% and the inhibition [5] was 14.2%. The Activity [9] was “Not Active”.
With C[C@]1(CO)CCC[C@]2(C)[C@H]3CC[C@@H]4C(O)O[C@@H](C5=CC(=O)OC5O)C[C@H]4[C@]3(C)CC[C@H]12 (some centres not stated) [PETROSASPONGIOLIDE P] the inhibition [1] was 5.4%, the inhibition [7] was 8.7% and the inhibition [2] was 25.6%. The inhibition [4] was 87.2%, the inhibition [5] was 19.5% and the IC50 [6] was 5.8 µM. For the same compound, the Activity [9] was “Not Active”.
CC1(C)CCC[C@@]2(C)C1CC[C@@]1(C)c3cc[n+](CC(=O)O)cc3CCC21.[Cl-] (some centres not stated) [SPONGIDINE A] showed an inhibition [1] of 33.1%, an inhibition [7] of 0.5% and an inhibition [2] of 17.1%. For the same compound, the Activity [8] was “inactive”, the inhibition [4] was 40.1% and the inhibition [5] was 18%. For the same compound, the Activity [9] was “Not Active”.
For C[C@]1(CO)CCC[C@]2(C)[C@H]3CC[C@@H]4C=C(CC(=O)O)C(=O)C[C@H]4[C@]3(C)CC[C@H]12 [PETROSASPONGIOLIDE K], the inhibition [1] was 37.1%, the inhibition [7] was 1.3% and the inhibition [2] was 18.8%. For the same compound, the inhibition [4] was 34.4%, the inhibition [5] was 14.3% and the Activity [9] was “Not Active”.
With CC1(C)CCC[C@@]2(C)C1CC[C@@]1(C)c3cc(CCC(=O)O)[n+](CC(=O)O)cc3CCC21.[Cl-] (some centres not stated) [SPONGIDINE C] the inhibition [1] was 36.2%, the inhibition [7] was 3.1% and the inhibition [2] was 30.9%. For the same compound, the Activity [8] was “inactive”, the inhibition [4] was 40.4% and the inhibition [5] was 9.1%. The Activity [9] was “Not Active”.

From ChEMBL document CHEMBL1155688, “New pyridinium alkaloids from a marine sponge of the genus Spongia with a human phospholipase A(2) inhibitor profile” (J Nat Prod, 2000)
